NALP3 yeast inh – NALP3 inflammasome inhibitors in reconstituted yeast, primary screen, luminescence, uHTS; Yeast reconstituted NLRP3/ASC/caspase-1, beta-gal luminescence, 24 h; inhibition, % at 10 µM; 0.39% of 330,000 active;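 active = inhibition of 50% or more; inactive = inhibition below 50%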;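 note: plate controls were induced DMSO wells for no effect and uninduced yeast grown without galactose for full effect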
T cruzi repl – inhibitors of intracellular T. cruzi growth, primary screen, luminescence, NIH3T3 host cells. 1.4% of 300,000 active. AID 1885, 2009. inhibition, % (no concentration beside the values). T. cruzi beta-gal in NIH3T3, 90 h;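 active = mean inhibition across valid replicates above about 55%, limit read from the data; inconclusive = mean below that limit but half or more replicates reach it; inactive = mean below it, under half of replicates reach it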;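 note: signal also drops with host cell toxicity which is not excluded here; 0% = plate median of DMSO wells and 100% = zero luminescence signal; higher percent means less beta-gal luminescence so fewer parasites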
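Read-out: Parasite load inhibition, % | Test system: Mouse NIH/3T3 fibroblasts infected with β-gal-expressing T. cruzi Tulahuen C4 | Amount: 5,000 cells/well | Medium: DMEM, 2% fetal bovine serum | Signal: GalScreen β-gal luminescence, detergent lysis, 60 min | Timing: 3 h attach, ≥90 h co-culture | Also added: Tulahuen C4 trypomastigotes, 5000/well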
CSC inhib – cancer stem cell viability inhibitors, primary screen, luminescence | AID 2717, 2010 | 1.1% of 300,000 active | inhibition, % at 7.5 µM | cancer stem cell-like cells viability; in the data active = inhibition above about 75%; inconclusive = no clear call, values can overlap the other calls; tested in HMLE shEcad cells
Calb FLC – C. albicans growth inhibition with fluconazole, primary screen, CaCi-2 strain, Alamar Blue fluorescence; C. albicans CaCi-2 + fluconazole, 48 h; AID 1979, 2009; 0.57% of 300,000 active; growth inhibition, % (concentration not given with the values);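 active = growth inhibition above about 58% in most replicates, limit read from the data, passing the limit was not always enough; inconclusive = exactly half the replicates above a set limit; inactive = most replicates below a set limit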;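 note: all wells also contain fluconazole at 8 µg/ml as a sub-toxic cotreatment; 0% = median of DMSO wells and 100% = median of geldanamycin control wells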
Beta apoptosis – inhibitors of cytokine-induced beta cell apoptosis, primary screen, luminescence. protection from apoptosis, % (no concentration beside the values). INS-1E cytokine-induced death, ATP luminescence, 48 h; percent of positive-control rescue, neutral wells zero. 0.8% of 300,000 active. AID 435005, 2010;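 active = Every replicate reaches about 75%, or at least half do and their mean reaches it too, limit read from the data; inconclusive = At least half of replicates reach the limit but their mean does not; inactive = Under half of replicates reach the limit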;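 note: 0% = cytokine-treated negative control wells and 100% = positive control rescue; higher means more ATP so stronger rescue from cytokine killing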
Mdm2 MdmX PPI – inhibitors of human Mdm2-MdmX association, primary screen, cell-based, luminescence, split luciferase, SaOS-2, uHTS. SaOS-2 split-luciferase Mdm2/MdmX complementation. inhibition, % at 8 µM. 3% of 330,000 active. AID 485346, 2010;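 active = inhibition of at least 50% at 8 µM in the primary screen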
* marks the source's active call; other numbers are inactive results; ? = inconclusive; . = no result shown; ! = a repeat was not active. The list is not random: actives were taken first. Their share in the collection is about 5.3%.

SMILES	NALP3 yeast inh	T cruzi repl	CSC inhib	Calb FLC	Beta apoptosis	Mdm2 MdmX PPI
COc1ccc(OCCOCCN2CCc3ccccc3C2)cc1	11.0	58.0*	-3.7	-35.0	-4.4	10.4
COc1ccccc1OCCCCN1CCC(C)CC1	24.0	7.8	-6.6	4.5	-3.0	-8.4
COc1ccccc1OC(=O)Nc1ccc(Cl)cc1	17.1	-2.3	32.0	3.3	2.1	-2.9
C=CCNC1=C(Cl)C(=O)c2ccccc2C1=O	11.8	-12.9	43.5	-18.4	97.4*	25.2
CN(C)c1nc(NC(C)(C)C)nc(NC(C)(C)C)n1	-6.0	59.5*	4.2	-15.2	36.2	5.1
CCOC(=O)c1c(C)n(C(=O)c2ccco2)c(=O)n1C(=O)c1ccco1	-3.9	-15.9	-15.5	24.6	-11.9	7.0
CN1CCc2nc(SCc3ccc(C(C)(C)C)cc3)c(C#N)cc2C1	8.4	56.9*	45.3	-35.7	5.9	24.1
CC(C)C(OC(=O)c1cccs1)C(=O)NCCc1ccccc1 (configuration not stated)	19.1	-5.7	-4.7	-4.2	1.3	-23.4
O=[N+]([O-])c1ccc(OCCN2CCNCC2)cc1	13.0	57.9*	6.7	8.4	0.3	-7.5
O=C(NCC1CCCN(Cc2cccc(F)c2)C1)c1cccc2ccccc12 (configuration not stated)	19.1	40.0	8.1	-6.1	-2.3	-18.7
Cn1cccc1C(=O)NC(=O)COC(=O)c1ccc(S(C)(=O)=O)cc1	-5.8	.	-26.2	.	0.3	25.1
CC(=O)N1c2ccccc2Sc2ccccc21	-4.6	8.3	4.9	-1.1	-9.1	7.5
COc1cccc(-n2c(COc3ccccc3C)nnc2SCC(=O)O)c1	30.1	8.0	10.7	10.6	-3.0	8.9
COc1ccc2cc3[n+](cc2c1OC)CCc1cc2c(cc1-3)OCO2	24.0	51.7	-4.4	70.7	79.4*!	37.8
CC(=O)c1cccc(NC(=O)NC2CCCCCCC2)c1	7.0	1.5	-15.5	1.5	2.3	-6.5
c1ccc(N2CCN(Cc3nc4ccccc4[nH]3)CC2)nc1	8.5	-3.1	-2.2	3.7	-3.8	-6.3
CCOC(=O)CC1CCCCN1Cc1nc(-c2ccc(F)c(OC)c2)oc1C (configuration not stated)	-1.4	-9.4	.	-14.3	0.8	-2.0
CCC(C)NCCOc1ccc(C(C)(C)c2ccccc2)cc1 (configuration not stated)	20.1	65.2*	?	-47.4	3.6	34.3
CC/C(=N/Nc1ccc(Cl)cc1)c1cnnc(SC)n1	27.2	7.1	5.6	-7.8	-4.6	-16.3
C=C[C@]1(C)C[C@@H](OC(=O)CSCCN(CC)CC)[C@]2(C)C(C)CC[C@]3(CCC(=O)[C@H]32)[C@@H](C)[C@@H]1O (some centres not stated)	18.6	58.8*!	-2.7	-19.8	-1.1	10.9
Cc1ccccc1Nc1c(-c2ccncc2)nc2ccc(Br)cn12	14.9	59.4*	-4.3	13.4	-5.8	47.4
CN1CCC(N(C)S(=O)(=O)c2ccc(NC(=O)COc3ccc(F)cc3)cc2)CC1	25.6	57.6*	32.4	-6.4	.	30.9
CCCn1nc(NC(=O)c2ccccn2)c2cc3cc(C)ccc3nc21	4.8	13.2	.	2.2	-2.4	9.3
CCn1cc(C(=O)NN)c(=O)c2cc(F)c(NC3CCCCC3)cc21	12.5	12.5	.	9.6	.	13.0
CC(=O)C(Sc1nccc(-c2cccs2)n1)C(C)=O	39.1	-14.4	-8.1	-32.7	-4.8	-5.9
Cn1c(SCC(=O)N2CCc3ccccc3C2)nnc1-c1ccncc1	-0.3	-0.4	-17.4	56.9*	-4.6	23.9
COc1ccc(C2=NN(C(=O)c3cccs3)C(c3ccccc3O)C2)cc1 (configuration not stated)	5.9	60.5*	.	2.8	19.0	-5.1

Source: PubChem BioAssay
